Consider four molecules from publication PMC10390885 (Clinical Cancer Research, 2023).

Where “and” joins values, the source holds several entries; their conditions need not be identical. Equal values may be shown once. Entries after “also recorded” stand apart in the source; their conditions may differ. Read-outs that look alike come from different tables or passages of the source. Some results are limits rather than exact numbers.

The subject of data set [1] is ER. The following applies: ER+ cell lines; preclinical studies; cited from earlier work.
The subject of data set [2] is advanced ER-positive HER2-negative breast cancer. The following applies: cited from earlier work.
Data set [3] relates to postmenopausal women with ER+/HER2− locally advanced or metastatic breast cancer. Briefly: Phase I safety: adverse events. It is filed as in vivo, human. An outline of the steps:
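Oral tablets were given as a single lead-in dose on day −7, then once daily from day 1 in 28-day cycles. Escalation used a 3+3 design, starting at 600 mg/day with 400 mg steps, plus an expansion cohort at 1,400 mg/day. DLT window ran from day −7 through cycle 1 (35 days). AEs were graded by NCI CTCAE v4.0. All patients dosed on cycle 1 day 1 were included, summarised descriptively.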

In data set [4] the test system is ER. Briefly: [18F]-fluoroestradiol. The conditions noted are these: cycle 2 day 3 vs baseline; 9 patients with FES-avid disease; 600, 1,000, 1,400 mg. It counts as in vivo, human.
The subject of data set [5] is ER. The experiment in a line: IHC of ER protein in baseline and on-treatment biopsies. It is filed as in vivo, human. The following applies: on-treatment (cycle 2 or 3, day 8) vs baseline biopsies. The gist of the method: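 Baseline and on-treatment tumour biopsies (cycle 2 or 3, day 8) were stained for ER by IHC in one laboratory and scored by one pathologist. H-score (0–300) = 3×% strong-intensity nuclei + 2×% intermediate + 1×% weak nuclei among tumour cells. Paired samples only.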

Data set [6] relates to ER+/HER2− advanced or metastatic breast cancer. Briefly: Antitumor activity by RECIST v1.1. It is filed as in vivo, human.
The subject of data set [7] is PIK3CA/AKT1 mutations in ctDNA. Briefly: ctDNA BEAMing digital PCR, PIK3CA/AKT1 mutant allele frequency. It is filed as in vivo, human. The following applies: first postbaseline ctDNA sample (cycle 3 day 1 or end-of-treatment). An outline of the steps: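 Hotspot mutations were measured in plasma ctDNA by BEAMing digital PCR: AKT1 E17K and PIK3CA C420R, E542K, E545G/K, Q546K, M1043I, H1047L/R/Y. Mutant allele fraction at baseline was compared with the first available post-baseline sample (cycle 3 day 1 or end of treatment) in paired samples.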

The subject of a further data set is ESR1 mutations in ctDNA. The experiment in a line: FACT next-generation sequencing ctDNA assay. It counts as in vivo, human. The conditions noted are these: 1,400 mg; vs 52% pretreatment.
Data set [8] deals with ESR1 mutant and wild-type patient-derived xenograft models of ER+ breast cancer. The conditions noted are these: preclinical, cited from earlier work.
Data set [9] deals with ER. The conditions noted are these: preclinical studies; cited from earlier work.
The mark [10] stands for this setting: N = 42, considered related to study drug, any grade.
The mark [11] stands for this setting: N = 42, considered related to study drug, grade 3.
Setting [12] is: N = 42, regardless of causality, any grade.
Where [13] appears, read: N = 42, regardless of causality, grade 3.

On to `CC/C(=C(/c1ccc(/C=C/C(=O)O)cc1)c1ccc2[nH]ncc2c1)c1ccc(F)cc1Cl` [GDC-0810, reference compound], for which the ER antagonist/agonist profile result in the data set on ER [1] is given as “partial agonism”.
As to `C[C@]12CC[C@@H]3c4ccc(O)cc4C[C@@H](CCCCCCCCC[S+]([O-])CCCC(F)(F)C(F)(F)F)[C@H]3[C@@H]1CC[C@@H]2O` (stereo partly drawn) [fulvestrant], in data set [2] (SERENA-2, patients treated with fulvestrant), the “Median PFS” value is on record as 3.7 months.
In the case of `CC1=C(c2cccc(O)c2)[C@H](c2ccc(OCCN3CC(CF)C3)cc2)Oc2ccc(O)cc21` [GDC-0927], in [3] (N = 42), the “AEs leading to withdrawal” value is “no reports and None”; the Deaths result is “no deaths; also recorded: no reports”; the “Dose modifications due to AEs” value was “no dose modifications”; the “Grade 4 or grade 5 AEs” value is on record as “no grade 4 or grade 5 AEs; also recorded: no grade 4 or 5 AEs”. The “Treatment-related serious adverse events (SAE)” value in [3] (N = 42) was “no reports”. In [3] (N = 42, 600-1,400 mg once daily oral, regardless of causality, any grade), the “Patients with any adverse events” value is 37 n (%) and 37 (88) n (%). Further, in data set [3] (setting [10]), the Constipation is 6 n (%) and 6 (14) n (%); the Diarrhea is 5 n (%) and 5 (12) n (%); the Fatigue is 5 n (%) and 5 (12) n (%); the Hot flush is 8 n (%) and 8 (19) n (%). In addition, in data set [3] (setting [10]), the Nausea is 8 n (%) and 8 (19) n (%); the “Patients with at least one adverse event” value was 30 n (%) and 30 (71) n (%); the “Total number of events” value was determined as 109. Besides, in data set [3] (setting [11]), the Constipation was 0 n (%), the Diarrhea is listed as 0 n (%), the Fatigue was 0 n (%) and the Hot flush is recorded as 0 n (%). In addition, in data set [3] (setting [11]), the Nausea is 0 n (%), the “Patients with at least one adverse event” value is listed as 0 n (%) and the “Total number of events” value stood at 0. Also, in [3] (setting [12]), the Anemia was 6 n (%) and 6 (14) n (%); the Arthralgia is 8 n (%) and 8 (19) n (%); the “Aspartate aminotransferase (AST) increased” value is given as 5 (12) n (%); the Asthenia was 5 (12) n (%). For the same molecule, in data set [3] (setting [12]), the Back pain was 7 n (%) and 7 (17) n (%); the Constipation was 9 n (%) and 9 (21) n (%); the Cough is listed as 5 (12) n (%); the Diarrhea is 9 n (%) and 9 (21) n (%). Moreover, in data set [3] (setting [12]), the Fatigue was 8 n (%) and 8 (19) n (%); the Headache was 6 n (%) and 6 (14) n (%); the Hot flush was 8 n (%) and 8 (19) n (%); the Nausea was 14 n (%) and 14 (33) n (%). Moreover, in data set [3] (setting [12]), the Pain in extremity was 5 (12) n (%); the Vomiting was 7 n (%) and 7 (17) n (%). Moreover, in [3] (setting [13]), the Anemia is 0 n (%), the Arthralgia is reported as 0 n (%), the “Aspartate aminotransferase (AST) increased” value is 0 n (%) and the Asthenia is 1 (2) n (%). In data set [3] (setting [13]), the Back pain was 2 n (%) and 2 (5) n (%); the Constipation is reported as 0 n (%); the Cough is recorded as 0 n (%); the Diarrhea is listed as 0 n (%). In [3] (setting [13]), the Fatigue is listed as 0 n (%), the Headache was 0 n (%), the Hot flush is listed as 0 n (%) and the Nausea is given as 0 n (%). Further, in data set [3] (setting [13]), the Pain in extremity was 0 n (%), the “Patients with any adverse events” value is reported as 9 (21) n (%) and the Vomiting was 0 n (%). In data set [3] (N = 42, seven patients), the “Patients with AEs that led to dose interruptions” value turned out to be 17% and the “Patients with at least one SAE considered unrelated to GDC-0927” value is 17%. The “Patients with AEs of special interest (grade 2 deep vein thrombosis, grade 2 jugular vein thrombosis)” value in data set [3] (N = 42, two patients, both considered unrelated) was 5%. In addition, the DLTs entry in data set [3] (day −7 through first cycle (35 days), 600-1,400 mg/day) is “no reports of DLTs”. In data set [3] (oral once daily, doses up to the MAD of 1,400 mg/day), the MTD entry is listed as “not reached”. Further, the “Reduction in FES uptake” value with ER [4] is greater than 90%. The “Reduction in ER expression (ER protein, IHC), average” value in the data set on ER [5] is recorded as “approximately 40%”. Also, in data set [6] (N = 42), the “Confirmed complete or partial responses” value is reported as “no complete or partial responses; also recorded: no confirmed CRs or PRs”. Besides, the “Patients with confirmed best overall response of non-CR/PD” value in [6] (five patients, all at 1,400 mg) is 14%. Besides, the “Patients achieving clinical benefit” value in data set [6] (patients with baseline ctDNA ESR1 mutation(s), six of 22) was found to be 27%. For the same molecule, the “Patients achieving clinical benefit” value in data set [6] (patients without detectable baseline ctDNA ESR1 mutations, 6 of 20) turned out to be 30%. Besides, in [7], the “Patients with decline in PIK3CA/AKT1 MAF” value is listed as 8 of 13. Further, the “Prevalence of ESR1 mutations in on-treatment samples” value with ESR1 mutations in ctDNA amounted to 35%. Moreover, the “Tolerability at efficacious dose range” value in data set [8] (10–100 mg/kg/day) is given as “well tolerated”. In addition, the “Antitumor activity in xenograft models” value in data set [8] (ER+ breast cancer xenograft models) is listed as “induces tumor regression; also recorded: dose-dependent antitumor activity”. The “In vivo efficacious dose range” value in data set [8] was 10 to 100 mg/kg/day. In the data set on ER [1], the ER antagonist/agonist profile entry was “full antagonist profile” and the ER degradation result is reported as “ER degradation in all ER^+ cell lines tested”. The “ER agonism in the uterus” value in the data set on ER [9] is “lacked ER agonism”.
As to `C[C@@H]1Cc2c(ccc3[nH]ncc23)[C@@H](c2ccc(NC3CN(CCCF)C3)cn2)N1CC(F)(F)F` [camizestrant], the “Median PFS” value is given as 7.2 months in data set [2] (SERENA-2, camizestrant 75 mg) and 7.7 months in data set [2] (SERENA-2, camizestrant 150 mg).
